Results from the RNAGym collection of RNA variant scans (doi:10.1126/science.aae0568).
This sample holds only a part of the variants without activity.

B1: tRNA (parent)
chain: GUUCCGUUGGCGUAAUGGUAACGCGUCUCCCUCCUAAGGAGAAGACUGCGGGUUCGAGUCCCGUACGGAACG

Variants of: B1
Experiment: yeast fitness relative to wild type (ratio to wild type); higher = fitter; tRNA-Arg(CCU), competitive growth, 37 C, YPD
Procedure, shortened: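 Start and end populations of a pooled competition were compared by 100-nucleotide paired-end sequencing of gene amplicons. The Saccharomyces cerevisiae strains carried tRNA-Arg(CCU) gene variants at the native genomic locus, synthesised with a 3% per-site mutation rate at 69 sites, and competed in YPD at 37°C for 24 hours in six parallel replicates. Darwinian fitness relative to wild type was based on the change in genotype frequencies. Genotypes required ≥ 100 starting reads, and estimates < 0.5 were set to 0.5.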

Variant | yeast fitness
A37C A42C A69U | 0.749
U35A A42U A43U U59G | 0.541
A36C U53A | 0.643
U35C G58A C60U | ≤ 0.5
A36U A45G | 0.606
A36G A45C G52C | 0.533
U35G A37G C49U | ≤ 0.5
A36U G48C C49G | ≤ 0.5
A36U C61U G63A C66U | ≤ 0.5
U35G G67A | 0.616
U35A C49U | 0.761
A37C C46G C49G | 0.568
A37C A43C C66A | ≤ 0.5
A37C A45U | 0.695
A36G A45U A70U | 0.708
A36U A65U G67A A70G | ≤ 0.5
A36G C60G A70G | ≤ 0.5
U35C A43C C55G A65U | ≤ 0.5
U35A A36C C66A | ≤ 0.5
A36G A45C A57C U64A G68A | ≤ 0.5
U35A C46A C49G G52A C60U | 0.661
A37C A43C U59A A69G | ≤ 0.5
C34U U54C C61A | ≤ 0.5
A37C C46U A65C G68A | ≤ 0.5

Variant | yeast fitness
A37C A43U G63A | 0.666
U35C A42C U64A | ≤ 0.5
A36C A42U A43G G63C | 0.509
A36U A40U A45G G58C | 0.565
C34U U35G G38A C62U A65C G67A | ≤ 0.5
A36C C55U C66A | ≤ 0.5
U35A C46G C49U | 0.527
U35A A40U C46G U53A | ≤ 0.5
A36C G56C A57C | 0.593
A36U G63A | 0.672
U35G C62G | 0.597
U35G C62U | 0.7
U35G A40C C62G C66G | 0.539
A36C G48A | 0.594
U35A C46A C55A A69U | ≤ 0.5
A36C G44U | ≤ 0.5
C34U U54A | ≤ 0.5
U35C G50A C55U | ≤ 0.5
A36G C60A | 0.575
U35A C60A A65U A70G | ≤ 0.5
A36U A57C C62U | 0.627
U35A C49G C60A | ≤ 0.5
A36U A40C | 0.54
A36U A40U | 0.591

Variant | yeast fitness
A36G G56A A70G | 0.595
U35G C55U | 0.664
U35C A45U C49A | 0.594
A36U A43C G44C G48C | ≤ 0.5
A37C C46G C60A C66U | ≤ 0.5
U35C A37C C55A C60G G63C | ≤ 0.5
A36G A69G | 0.932
A36U G50A C61U | ≤ 0.5
U35A A57C C62U | ≤ 0.5
U35C A45G C62A | ≤ 0.5
A36C A45U U59A | ≤ 0.5
U35G U64C A69C | ≤ 0.5
A36C G41A U53C A65U | ≤ 0.5
A36G C55A | 0.729
U35G A70C | 0.711
A36G C61U A69C | 0.693
A36C G50C U53C | ≤ 0.5
U35A G41A C55U | 0.539
U35A G38C | 0.527
U35G A43G | 0.725
U35C A37U C46G U54C C61A | ≤ 0.5
U35G A40C | 0.682
A36G A37U C66A A69U | ≤ 0.5
A36C G38C G52A | ≤ 0.5

Variant | yeast fitness
A36G G38C G58C | 0.687
A37C A70U | 0.752
A37C A70C | 0.968
U35C A43U U47A | ≤ 0.5
A36C A45C U54A A57C | 0.538
A36U C61U C66U | 0.582
A37C C49G A57C | ≤ 0.5
U35C G39A | 0.886
A36G U47A G67C | ≤ 0.5
A36C C66U | 0.575
A37C A43U G52A C62A C66A | ≤ 0.5
A36C C61U | 0.581
A36G G48C C60A | ≤ 0.5
U35A C60G C62G G68A | ≤ 0.5
A37C A57G | 0.665
A37C A57C | 0.543
A37C A45U C61U | 0.545
A36G A37C A43G | 0.63
A36U C49U G58C C66U | ≤ 0.5
A36G U64C | 0.78
U35C G44C | 0.88
U35A C60G G63A | 0.503
U35G G51A A65C | 0.622
C34U G68C | 0.773

Variant | yeast fitness
A36C A57U C60A | ≤ 0.5
U35C A42C | 0.819
U35C A42U | 0.819
U35A A37G C49A | ≤ 0.5
U35G A45U | 0.589
U35G G52A | ≤ 0.5
U35A A57U U59C | ≤ 0.5
A36U A37U C55U | 0.634
U35C A43U | 0.971
U35C A43C | 0.927
U35C A43G | 0.783
A36G C49U U64C G68C | ≤ 0.5
U35A A37G A43U A45C C61U | ≤ 0.5
A36G C49U A69C | 0.836
A36U C61G A65C | ≤ 0.5
A36C A57U | 0.509
U35A U59C C62U C66U | 0.645
U35A A42C C46U C66U G67C | ≤ 0.5
A36U C49G G50C | ≤ 0.5
A36C U47A G56U | 0.617
C34U U35C | 0.607
A36U C46A | 0.763
A36U C46U | 0.608
A36G G44A | 0.978

Variant | yeast fitness
U35C C62U | 0.882
U35A C46A C49G G52A | 0.572
U35A C66G | 0.599
U35A A43G | 0.624
A36G G39C C49U U54G | 0.58
A36U G58C C60U | ≤ 0.5
A37C A43C A65C | 0.612
A37C A57U U59C | ≤ 0.5
A37C C46U U53C | ≤ 0.5
A36G A37U G56C | ≤ 0.5
U35C C46A A70U | 0.767
A36G C61G | 0.659
U35G G38C G63A | ≤ 0.5
A36C G52A | ≤ 0.5
A37C C46G C62U A69U | 0.673
A36U A43C U53C | ≤ 0.5
A36U G58C A65U | ≤ 0.5
U35G G51A | 0.634
A36G U47C | 0.989
A36G A43C | 0.819
A36C C60U C62U A65C | ≤ 0.5
U35C G68A | 0.67
U35C G68U | 0.657
U35C G68C | 0.644

Variant | yeast fitness
A36G A57G | 0.985
A36G G67C | 0.759
A36U C55A | ≤ 0.5
U35A A42C | 0.643
U35A G44A | 0.715
C34U U35C A40C | ≤ 0.5
U35C C55U C62A | 0.527
U35G U59A | 0.646
A36U G41C | 0.686
A36C A45C G48A | ≤ 0.5
U35A A69U | 0.806
A36U G56A | 0.574
A36U G56C | 0.563
A36U C62A | 0.611
A36U C62U | 0.645
A37C A42G G44A G67A | ≤ 0.5
A36U A42U C46U G56C C61G A65U G67A A70G | ≤ 0.5
A36U A43U | 0.638
U35C C66U | 0.781
U35C C66G | 0.657
A36C A37C U53G C66U A70C | 0.531
U35A A40U A57U | 0.625
A36U A65G | 0.673
